From the array DNA melting data of Ke et al. (doi:10.1101/2024.01.08.574731)

Columns and labels:
[1] = melting temperature; fluorescence melt of hairpins on a sequencing array, two-state fit, raised by 9.35 °C to match UV melts; conditions: sodium 0.088 M
Procedure, shortened: (§1)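 Melting temperature and folding enthalpy were derived from bootstrapped two-state fits. The fitted temperatures were raised by 9.35 °C to agree with UV melts, and four replicates were combined by inverse variance. The underlying data were Cy3 fluorescence images of library hairpins, with annealed Cy3 and quencher oligos, on a sequenced MiSeq flow cell in 50 mM Na-HEPES pH 8.0, 25 mM NaCl, taken in 2.5 °C steps up to 60 °C, normalised to pre-quench Cy3 and to control constructs.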

[2] = folding enthalpy; higher = less favourable; fluorescence melt of hairpins on a sequencing array, two-state fit; conditions: sodium 0.088 M
Procedure, shortened: as §1

Sequence | Tm [1] | folding enthalpy [2]
GCATACCGAAAGGTTGC (((.(((....)))))) | 54 °C | -32.3 kcal/mol
GTGTAGGGAAACCTGCAC (((.(((....))).))) | 50.3 °C | -29.7 kcal/mol
GCCCGGGCGAAAGCCGGC (((..(((....)))))) | 59.5 °C | -12.5 kcal/mol
GTAAAAGCGAAAGCTTAC (((..(((....)))))) | 35.9 °C | -11.6 kcal/mol
GGAAGGAAACTTCC (((((....))))) | 46 °C | -24.1 kcal/mol
CGAGGGCGGAAACGCTCG (((..(((....)))))) | 48.5 °C | -16.9 kcal/mol
GGACCCGAAAGGGGGTCC ((((((....)))..))) | 63.8 °C | -27.1 kcal/mol
GGTCTTGGAAACGAGACC (((((.(....).))))) | 51.9 °C | -37.6 kcal/mol
GATCTCTGGGGAGATC ((((((....)))))) | 56.4 °C | -41.2 kcal/mol
GAGGCGGGAAACCGCTTC ((.((((....)))).)) | 51 °C | -15.9 kcal/mol
GGTCTTCGAAAGAAAACC (((.(((....))).))) | 35.2 °C | -25.7 kcal/mol
GATCGAACGATCGATC ((((((....)))))) | 52.8 °C | -18.9 kcal/mol
GTTCTCTCGAAAGAGAAC (((..(((....)))))) | 51.1 °C | -34.5 kcal/mol
GCTGTAACGAAAGTTAGC (((..(((....)))))) | 35 °C | -20.5 kcal/mol
GAGGCCGAAAGGCACTC ((((((....))).))) | 54.1 °C | -14.5 kcal/mol
GCTGTTGAAAAACAGC ((((((....)))))) | 59.2 °C | -38.6 kcal/mol
TGTTCGAAAGAACA (((((....))))) | 52.3 °C | -17.1 kcal/mol
GGTTGAGGAAACTCGATC (.(.(((....))).).) | 29.8 °C | -16.8 kcal/mol
GATCCAACATTGGATC ((((((....)))))) | 50 °C | -43.3 kcal/mol

Sequence | Tm [1] | folding enthalpy [2]
GCCCGGCGAAAGCGGAGC ((.(.((....)).).)) | 54.8 °C | -14.8 kcal/mol
GATCAGGCTCTGATC ((((((...)))))) | 49.1 °C | -35.2 kcal/mol
GAGTGTGGAAACGCATTC ((.((.(....).)).)) | 28.5 °C | -19 kcal/mol
GTCGCCGAAAGGCCTGAC ((((((....)))..))) | 31.8 °C | -12.4 kcal/mol
GATCCCAATAGGGATC ((((((....)))))) | 64.8 °C | -36.5 kcal/mol
GATCCATCGTTGGATC ((((((....)))))) | 51.7 °C | -43.1 kcal/mol
GGCTAGGGAAACTTAGCC (((((.(....).))))) | 49.4 °C | -37.1 kcal/mol
GCGGCTACGAAAGTACGC (((..(((....)))))) | 47.6 °C | -21.6 kcal/mol
TCCTGGAAACAGGA (((((....))))) | 45.5 °C | -18.4 kcal/mol
GGCGATACGAAAGTAGCC (((..(((....)))))) | 49.5 °C | -23.3 kcal/mol
GCGGCGACCGC ((((...)))) | 55.8 °C | -16 kcal/mol
GGCGAAACGAAAGTTGCC (((..(((....)))))) | 49.5 °C | -25.5 kcal/mol
GATCCGGCGGCGGATC ((((((....)))))) | 58.7 °C | -41.5 kcal/mol
GCCTGGCGAAAGCTACGC ((.(.((....)).).)) | 37.8 °C | -6.66 kcal/mol
GTCACGCCGAAAGGCGAC (((..(((....)))))) | 32.1 °C | -6.44 kcal/mol
GAGTGCGAAAGCATACTC ((((((....)))..))) | 43.1 °C | -17.5 kcal/mol
GCCTGCACGAAAGTGGGC (((..(((....)))))) | 47.3 °C | -20.3 kcal/mol
GTCGGCGGAAACGCTGGC (.(.(((....))).).) | 50.5 °C | -21.2 kcal/mol
CATGTGAAAACATG (((((....))))) | 47.2 °C | -23.3 kcal/mol
